Assay results reported in ChEMBL document CHEMBL3352374, “Discovery of novel Bcr-Abl inhibitors targeting myristoyl pocket and ATP site” (Bioorg Med Chem, 2014).

Experiments:
[1] = biological target: Bcr/Abl fusion protein (Homo sapiens, UniProt P00519); experiment: Inhibition of BCR/ABL (unknown origin) after 40 mins by ADP-Glo kinase assay; assay type: protein assay
[2] = tested on: K562; experiment: Antiproliferative activity against Bcr/Abl positive human K562 cells after 48 hrs by MTT method; assay type: functional, cell-based; settings: K562, 48 h
Procedure, shortened: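 Bcr–Abl positive K562 cells in exponential growth plated at 1 × 10⁴ cells/well and incubated 24 h at 37 °C. Compounds then added at various concentrations for 48 h. MTT (5 mg/mL) added for 4 h at 37 °C, supernatant discarded, formazan dissolved in DMSO. Absorbance read at 570 nm.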

Bcr/Abl fusion protein, sequence (P00519 whole entry, the tested form may be a part): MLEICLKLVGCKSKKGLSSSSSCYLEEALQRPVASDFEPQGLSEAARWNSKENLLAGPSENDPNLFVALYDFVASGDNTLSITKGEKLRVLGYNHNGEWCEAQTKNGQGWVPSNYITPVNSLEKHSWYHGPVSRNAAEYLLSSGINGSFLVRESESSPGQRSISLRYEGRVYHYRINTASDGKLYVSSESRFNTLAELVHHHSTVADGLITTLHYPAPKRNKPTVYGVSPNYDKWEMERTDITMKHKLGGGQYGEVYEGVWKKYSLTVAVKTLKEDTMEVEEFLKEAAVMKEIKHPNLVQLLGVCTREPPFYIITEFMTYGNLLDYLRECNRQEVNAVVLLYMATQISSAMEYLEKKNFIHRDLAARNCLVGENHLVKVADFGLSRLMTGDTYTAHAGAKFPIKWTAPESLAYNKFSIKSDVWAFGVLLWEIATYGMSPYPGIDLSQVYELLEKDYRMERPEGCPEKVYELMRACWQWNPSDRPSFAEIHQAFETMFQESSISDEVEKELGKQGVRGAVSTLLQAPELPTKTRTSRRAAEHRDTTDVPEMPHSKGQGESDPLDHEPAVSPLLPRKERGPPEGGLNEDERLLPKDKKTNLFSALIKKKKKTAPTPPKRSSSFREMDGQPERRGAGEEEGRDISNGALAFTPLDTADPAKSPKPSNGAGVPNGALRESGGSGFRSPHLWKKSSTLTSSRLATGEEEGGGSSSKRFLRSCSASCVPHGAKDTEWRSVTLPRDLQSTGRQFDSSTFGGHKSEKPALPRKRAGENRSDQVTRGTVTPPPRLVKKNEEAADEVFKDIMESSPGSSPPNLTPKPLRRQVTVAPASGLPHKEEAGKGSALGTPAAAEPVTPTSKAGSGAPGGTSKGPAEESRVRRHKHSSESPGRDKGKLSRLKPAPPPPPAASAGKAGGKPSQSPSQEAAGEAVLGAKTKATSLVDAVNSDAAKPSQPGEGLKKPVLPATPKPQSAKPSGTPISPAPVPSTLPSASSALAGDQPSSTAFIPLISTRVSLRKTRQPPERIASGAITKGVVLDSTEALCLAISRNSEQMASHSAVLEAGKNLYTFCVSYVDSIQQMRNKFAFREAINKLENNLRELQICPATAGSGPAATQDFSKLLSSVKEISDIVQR
Bcr/Abl fusion protein, sequence (P11274 whole entry, further chain, the tested form may be a part): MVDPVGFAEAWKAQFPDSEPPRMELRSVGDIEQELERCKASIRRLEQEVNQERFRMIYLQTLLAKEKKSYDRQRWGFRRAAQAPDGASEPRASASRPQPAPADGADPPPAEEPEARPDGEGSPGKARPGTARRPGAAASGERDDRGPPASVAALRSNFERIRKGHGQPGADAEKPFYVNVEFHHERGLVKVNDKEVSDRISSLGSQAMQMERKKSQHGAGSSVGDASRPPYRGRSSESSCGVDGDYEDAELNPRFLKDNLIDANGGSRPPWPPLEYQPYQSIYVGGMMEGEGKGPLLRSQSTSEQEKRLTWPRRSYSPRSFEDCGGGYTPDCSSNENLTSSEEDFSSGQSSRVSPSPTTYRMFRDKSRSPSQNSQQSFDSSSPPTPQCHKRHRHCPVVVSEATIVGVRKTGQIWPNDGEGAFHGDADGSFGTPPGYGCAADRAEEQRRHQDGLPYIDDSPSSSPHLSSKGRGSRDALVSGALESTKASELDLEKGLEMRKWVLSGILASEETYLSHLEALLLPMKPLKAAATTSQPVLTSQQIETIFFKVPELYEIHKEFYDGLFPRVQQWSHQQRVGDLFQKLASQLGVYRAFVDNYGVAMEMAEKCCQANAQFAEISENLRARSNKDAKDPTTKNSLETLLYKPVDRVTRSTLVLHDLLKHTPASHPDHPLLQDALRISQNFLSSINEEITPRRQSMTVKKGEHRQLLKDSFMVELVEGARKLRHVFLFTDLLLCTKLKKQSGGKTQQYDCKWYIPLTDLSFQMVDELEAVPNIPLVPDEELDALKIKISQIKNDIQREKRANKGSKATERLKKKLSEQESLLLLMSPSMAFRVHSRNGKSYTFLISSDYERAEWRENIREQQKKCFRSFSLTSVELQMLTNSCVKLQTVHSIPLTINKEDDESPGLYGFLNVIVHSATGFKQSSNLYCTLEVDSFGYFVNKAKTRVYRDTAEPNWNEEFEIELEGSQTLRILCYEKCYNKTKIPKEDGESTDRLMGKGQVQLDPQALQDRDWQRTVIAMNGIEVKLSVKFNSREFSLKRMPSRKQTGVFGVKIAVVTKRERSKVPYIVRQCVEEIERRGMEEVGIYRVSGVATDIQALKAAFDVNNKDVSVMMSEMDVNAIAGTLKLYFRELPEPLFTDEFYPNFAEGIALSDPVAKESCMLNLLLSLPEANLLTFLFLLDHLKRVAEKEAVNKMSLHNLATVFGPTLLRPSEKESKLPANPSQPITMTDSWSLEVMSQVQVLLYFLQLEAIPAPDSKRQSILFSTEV

| SMILES | IC50 [1] | IC50 [2] |
| --- | --- | --- |
| O=C(c1ccc(-c2cc(Nc3cccc(C(F)(F)F)c3)ncn2)cc1)N1CCN(C(=O)c2cccc(C(F)(F)F)c2)CC1 | 0.563 µM | 25.9 µM |
| O=C(c1ccc(-c2cc(Nc3ccc(F)cc3)ncn2)cc1)N1CCN(C(=O)c2ccccc2F)CC1 | 277 µM | 363 µM |
| O=C(c1ccc(-c2cc(Nc3ccc(Cl)cc3Cl)ncn2)cc1)N1CCN(C(=O)c2ccccc2F)CC1 | > 500 µM | > 500 µM |
| O=C(c1ccc(-c2cc(Nc3cccc(Cl)c3)ncn2)cc1)N1CCN(C(=O)c2ccccc2F)CC1 | 91.8 µM |  |
| O=C(c1ccc(-c2cc(Nc3ccc(C(F)(F)F)cc3)ncn2)cc1)N1CCN(C(=O)c2ccccc2F)CC1 | 78.6 µM | 283 µM |
| O=C(c1ccc(-c2cc(Nc3ccc(Cl)c(Cl)c3)ncn2)cc1)N1CCN(C(=O)c2ccccc2F)CC1 | > 500 µM | > 500 µM |
| CC(C)(C)c1ccc(Nc2cc(-c3ccc(C(=O)N4CCN(C(=O)c5ccccc5F)CC4)cc3)ncn2)cc1 | 354 µM | > 500 µM |
| O=C(c1ccc(-c2cc(Nc3ccccc3Cl)ncn2)cc1)N1CCN(C(=O)c2ccccc2F)CC1 | 141 µM | 80.7 µM |
| Cc1ccc(Nc2cc(-c3ccc(C(=O)N4CCN(C(=O)c5ccccc5F)CC4)cc3)ncn2)cc1Cl | > 500 µM | > 500 µM |
| O=C(c1ccc(-c2cc(Nc3ccc(F)cc3)ncn2)cc1)N1CCN(C(=O)c2cccc(C(F)(F)F)c2)CC1 | 1.44 µM | 86.9 µM |
| CC(C)(C)c1ccc(Nc2cc(-c3ccc(C(=O)N4CCN(C(=O)c5ccccc5Cl)CC4)cc3)ncn2)cc1 | > 500 µM |  |
| O=C(c1ccc(-c2cc(Nc3cccc(C(F)(F)F)c3)ncn2)cc1)N1CCN(C(=O)c2ccccc2F)CC1 | 0.872 µM |  |
| O=C(c1ccc(-c2cc(Nc3cccc(Br)c3)ncn2)cc1)N1CCN(C(=O)c2ccccc2F)CC1 | > 500 µM | > 500 µM |
| O=C(c1ccc(-c2cc(Nc3ccc(F)c(F)c3)ncn2)cc1)N1CCN(C(=O)c2ccccc2F)CC1 | > 500 µM | > 500 µM |
| CC(=O)c1cccc(Nc2cc(-c3ccc(C(=O)N4CCN(C(=O)c5ccccc5F)CC4)cc3)ncn2)c1 | 0.385 µM |  |
| COc1cccc(Nc2cc(-c3ccc(C(=O)N4CCN(C(=O)c5cccc(C(F)(F)F)c5)CC4)cc3)ncn2)c1 | 13.5 µM | 106 µM |
| O=C(c1ccc(-c2cc(Nc3cc(C(F)(F)F)cc(C(F)(F)F)c3)ncn2)cc1)N1CCN(C(=O)c2ccccc2F)CC1 | 0.13 µM | 60.4 µM |
| CC(C)c1cccc(Nc2cc(-c3ccc(C(=O)N4CCN(C(=O)c5ccccc5F)CC4)cc3)ncn2)c1 | > 500 µM | > 500 µM |
| O=C(c1ccc(-c2cc(Nc3ccc(Br)cc3)ncn2)cc1)N1CCN(C(=O)c2ccccc2F)CC1 |  | 306 µM |
| COc1cccc(Nc2cc(-c3ccc(C(=O)N4CCN(C(=O)c5ccccc5F)CC4)cc3)ncn2)c1 | 16.1 µM |  |
| Cc1ccc(Nc2cc(-c3ccc(C(=O)N4CCN(C(=O)c5ccccc5F)CC4)cc3)ncn2)cc1 |  | > 500 µM |
| Cc1ccc(NC(=O)c2ccc(CN3CCN(C)CC3)cc2)cc1Nc1nccc(-c2cccnc2)n1 [IMATINIB] |  | 4.12 µM |
| O=C(c1ccc(-c2cc(Nc3ccc(Cl)cc3Cl)ncn2)cc1)N1CCN(C(=O)c2cccc(C(F)(F)F)c2)CC1 | 266 µM | 562 µM |
| O=C(c1ccc(-c2cc(Nc3cccc(F)c3)ncn2)cc1)N1CCN(C(=O)c2ccccc2F)CC1 | 0.017 µM | 17.8 µM |
| COc1cccc(Nc2cc(-c3ccc(C(=O)N4CCN(C(=O)c5ccccc5Cl)CC4)cc3)ncn2)c1 |  | 102 µM |
| O=C(c1ccc(-c2cc(Nc3cccc(F)c3)ncn2)cc1)N1CCN(C(=O)c2ccccc2Cl)CC1 | 6.06 µM |  |
| O=C(c1ccc(-c2cc(Nc3ccccc3F)ncn2)cc1)N1CCN(C(=O)c2ccccc2F)CC1 | 0.05 µM | 14.5 µM |
| O=C(c1ccc(-c2cc(Nc3ccccc3Cl)ncn2)cc1)N1CCN(C(=O)c2ccccc2Cl)CC1 | 0.07 µM | 21.4 µM |
